Reference: ChEMBL document CHEMBL5344428, “Discovery, Crystallographic Studies, and Mechanistic Investigations of Novel Phenylalanine Derivatives Bearing a Quinazolin-4-one Scaffold as Potent HIV Capsid Modulators” (J Med Chem, 2023)

Experiments:
[1] = Cytotoxicity against human MT4 cells assessed as reduction in cell viability incubated for 5 days by MTT assay; format: toxicity, cell-based; conditions: MT4 cells, time 5 day
In short: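 Uninfected MT-4 cells were exposed to compound, and viability was read by the MTT method. […] Each value was run in at least triplicate and averaged from at least three independent experiments.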

[2] = system: Human immunodeficiency virus 1; experiment: Antiviral activity against HIV1 IIIB infected in human MT4 cells assessed as reduction in virus induced cytopathic effect measured after 5 days by MTT assay; format: functional, organism-based; conditions: Human immunodeficiency virus 1, IIIB, MT4, 120 h
In short: (§1)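 MT-4 cells were infected with HIV-1 IIIB or HIV-2 ROD, and cell viability was read by MTT. […] Each value was run in at least triplicate and averaged from at least three independent experiments.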

[3] = system: Human immunodeficiency virus 2; experiment: Antiviral activity against HIV2 ROD infected in human MT4 cells assessed as reduction in virus induced cytopathic effect measured after 5 days by MTT assay; format: functional, organism-based; conditions: Human immunodeficiency virus 2, ROD, MT4, 120 h; in short: as §1
[4] = biological target: Structural capsid protein (Human immunodeficiency virus 1) (UniProt Q76129); experiment: Binding affinity to HIV-1 NL4.3 monomeric capsid protein assessed as Koff by SPR analysis; conditions: filed as modulator
Chain of Structural capsid protein (Human immunodeficiency virus 1) (Q76129 as listed by the source): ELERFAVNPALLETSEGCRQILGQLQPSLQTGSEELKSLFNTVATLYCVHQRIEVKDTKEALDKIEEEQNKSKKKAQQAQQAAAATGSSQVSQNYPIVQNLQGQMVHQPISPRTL
In short: (§2)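 SPR binding of compound to monomeric or disulfide-stabilised hexameric HIV-1 CA NL4.3 protein; koff, residence time and KD derived from isotherms, monomer/hexamer ratio = KD monomer/KD hexamer. Triplicate, SD.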

[5] = biological target: Structural capsid protein (Human immunodeficiency virus 1) (UniProt Q76129); experiment: Binding affinity to HIV-1 NL4.3 monomeric capsid protein assessed as residence time by SPR analysis; conditions: filed as modulator; in short: as §2
[6] = biological target: T1, Structural capsid protein (Human immunodeficiency virus 1, UniProt Q76129); experiment: Binding affinity to HIV-1 NL4.3 monomeric capsid protein assessed as dissociation constant by SPR analysis
T1 sequence (Q76129 whole entry): as the sequence (Q76129 as listed by the source) above

[7] = biological target: Structural capsid protein (Human immunodeficiency virus 1) (UniProt Q76129); experiment: Binding affinity to HIV-1 NL4.3 hexameric capsid protein assessed as Koff by SPR analysis; conditions: filed as modulator; in short: as §2
[8] = biological target: Structural capsid protein (Human immunodeficiency virus 1) (UniProt Q76129); experiment: Binding affinity to HIV-1 NL4.3 hexameric capsid protein assessed as residence time by SPR analysis; conditions: filed as modulator; in short: as §2
[9] = biological target: T1, Structural capsid protein; experiment: Binding affinity to HIV-1 NL4.3 hexameric capsid protein assessed as dissociation constant by SPR analysis
[10] = system: Human immunodeficiency virus 1; experiment: Selectivity ratio of Kd for HIV-1 NL4.3 monomeric capsid protein to Kd for HIV-1 NL4.3 hexameric capsid protein; in short: as §2
[11] = system: Human immunodeficiency virus 1; experiment: Antiviral activity against HIV1 NL4.3 infected in human U87.CD4.CXCR4 cells assessed as inhibition of early stage replication by measuring infection at 1 uM incubated for 48 hrs by microplate luminometer based single-round infection assay (reference value: 100.0 +/- 30.99%); format: functional; design: scale not given: the % may be the effect or the level left
[12] = system: Human immunodeficiency virus 1; experiment: Antiviral activity against HIV1 NL4.3 infected in human U87.CD4.CXCR4 cells assessed as inhibition of late stage replication by measuring infection at 1 uM incubated for 48 hrs by microplate luminometer based single-round infection assay (reference value: 100.0 +/- 18.40%); format: functional; design: scale not given: the % may be the effect or the level left
[13] = biological target: T1, Structural capsid protein; experiment: Competitive binding affinity to HIV-1 NL4.3 hexameric capsid protein assessed as inhibition of CPSF6 binding to capsid protein by SPR analysis
[14] = Metabolic stability in human liver microsomes assessed as half-life at 1 uM incubated for 60 mins in presence of NADPH by LC-MS/MS analysis; format: ADME, Microsome
[15] = Metabolic stability in human liver microsomes assessed as intrinsic clearance at 1 uM incubated for 60 mins in presence of NADPH by LC-MS/MS analysis; format: ADME, Microsome
[16] = Metabolic stability in human liver microsomes assessed as parent compound remaining at 1 uM incubated for 60 mins in presence of NADPH by LC-MS/MS analysis; format: ADME, Microsome; conditions: 1 h
In short: (§3)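 Human liver microsomes were used at a final 0.5 mg protein/mL, incubated 60 min with an NADPH regenerating system. The no-cofactor arm replaced NADPH with buffer. T1/2 came from linear regression of the kinetic data. CLint(mic) = (0.693/T1/2)/mg microsomal protein per mL. CLint(liver) was scaled by mg microsomal protein/g liver and g liver/kg body weight.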

[17] = Metabolic stability in human liver microsomes assessed as parent compound remaining at 1 uM incubated for 60 mins in absence of NADPH by LC-MS/MS analysis; format: ADME, Microsome; conditions: 1 h; in short: as §3
[18] = system: Human immunodeficiency virus 1; experiment: Antiviral activity against HIV-1 IIIB infected in human MT4 cells assessed as protection against virus induced cytopathic effect; format: functional, organism-based; conditions: Human immunodeficiency virus 1, IIIB; in short: as §1
[19] = system: Human immunodeficiency virus 2; experiment: Antiviral activity against HIV-2 ROD infected in human MT4 cells assessed as protection against virus induced cytopathic effect; format: functional, organism-based; conditions: Human immunodeficiency virus 2, ROD; in short: as §1
[20] = biological target: Human immunodeficiency virus type 1 reverse transcriptase (Human immunodeficiency virus 1) (UniProt Q72547); conditions: dose 100.0 nM
[21] = Metabolic stability in human liver assessed as intrinsic clearance at 1 uM incubated for 60 mins in presence of NADPH by LC-MS/MS analysis; format: ADME, tissue-based; conditions: read-out: CLH; in short: as §3

Structure (SMILES)	EC50 [2]	EC50 [3]	K [4]	TIME [5]	K [7]	TIME [8]	Activity [11]	Activity [12]	Stability [16]	Stability [17]	EC50 [18]	EC50 [19]	further results
COc1ccc(N(C)C(=O)[C@H](Cc2ccccc2)NC(=O)Cc2c(C)[nH]c3ccccc23)cc1	800 nM	2220 nM	1.58 s⁻¹	0.000183 h	0.036 s⁻¹	0.00772 h	0.07%	4.185%	0%	106.1%	750 nM	4160 nM	CC50 at 120 h [1]: > 32300 nM; Kd [6]: 969 nM; Kd [9]: 47 nM; Selectivity ratio [10]: 20.6; IC50 [13]: 26.6 nM; half-life at 1 µM ([14]; liver microsomes): 42 s; CLH ([15]; microsomes, 1 h, 1 µM): 2114.6 µL/min/mg
Cc1cc(/C=C/C#N)cc(C)c1Nc1ccnc(Nc2ccc(C#N)cc2)n1	–	–	–	–	–	–	–	–	–	–	–	–	inhibition [20]: 50%
COc1ccc(N(C)C(=O)[C@H](Cc2ccccc2)NC(=O)CN2CCN(S(=O)(=O)c3ccc(N)cc3)CC2=O)cc1	280 nM	30 nM	13.4 s⁻¹	1.67e-05 h	2.04 s⁻¹	0.000133 h	0.092%	0.807%	0%	113.3%	280 nM	30 nM	t1/2 ([14]; microsomes, 1 h, 1 µM): 240 s; microsomal CLint at 1 µM ([15]; liver microsomes, read-out: CLH): 344 µL/min/mg; CLint scaled at 1 µM [21]: 309 mL/min/kg
